Dynein cargo inh = inhibitors of GR-EGFP nuclear translocation, primary screen, dynein cargo transport inhibitor project, imaging, high-content, 3617.4 mouse cells; test concentration mostly 20 µM; stimulated with dexamethasone, 1 µM; active compounds read low; z-score, hits read low; hit rate 0.47% among 220,000; AID 1381, 2008;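 active = plate z-score of nuclear minus cytoplasmic receptor signal below a set negative limit, without overly bright fluorescence or cell loss, cut at about -3.5 in these data, passing the limit was not always enough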;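 note: z-score of nuclear minus cytoplasmic ring GR-EGFP intensity difference per well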
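medium = tetracycline-free induction medium containing charcoal-stripped FBS | also added = 1.0 µM final dexamethasone stimulus | schedule = 48 h induction, 1 h compound, 30 min dex at 37 °C | technique = fixed, Hoechst-stained cells imaged at 10x for EGFP | measure = GR-EGFP nuclear translocation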
L major viab = Leishmania major promastigote growth inhibition, primary screen. inhibition, % at 10 µM. AID 1063, 2008. hit rate 9% among 200,000. Leishmania major promastigotes, resazurin fluorescence viability; in the data active = inhibition above about 50%;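 note: promastigotes grown with compound for 44 hours at 28 °C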
b-catenin transl = modulators of beta-catenin nuclear translocation, primary screen, imaging, HeLa cells, immunofluorescence, high-content; nuclear translocation activity, % at 5 µM; hit rate 0.3% among 190,000; AID 1665, 2009;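 active = nuclear translocation activity above 50% at 5 µM, with a well cell count of 50 or more; inconclusive = wells under 50 cells across six images, flagged as toxic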;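 note: per-cell ratio of nuclear to cytoplasmic median beta-catenin stain intensity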
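Test system: human HeLa cell line; Doses: 5 µM primary, 0.02–20 µM confirmation; Incubation: 24 h compound exposure, 37°C; Detection: beta-catenin immunofluorescence imaging with DAPI; Read-out: beta-catenin nuclear/cytoplasmic ratio, % activation.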
HSV augment = enhancers of HSV replication in host cells, fold increase, host cell viability | hit rate 0.005% among 220,000 | HSV replication augmentation in cells | maximum fold increase; in the data active = maximum fold increase above about 1.5; inconclusive = no clear call, values can overlap the other calls; tested in PC3 cells
MT stabilizer = microtubule stabilizers in HeLa cells, primary screen, imaging, high-content imaging | HeLa tubulin immunostaining HCS, 24 h; share of cells brighter than vehicle mean+2SD | % tubulin-high responders, % at 10 µM | hit rate 0.83% among 200,000;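 active = plate Z-score above 3 for both tubulin-high and condensed-nucleus cell shares, with cell loss under 80%, at 10 µM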;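 note: anti alpha tubulin signal scored within the nucleus-defined area of each cell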
Dynein inh conf = dynein cargo transport inhibitors, GR-EGFP translocation, confirmation, imaging, high-content imaging, GR-EGFP cells. shares compounds with Dynein cargo inh. 3617.4 GR-EGFP nuclear translocation imaging, dexamethasone-induced. calls only at 20 µM. hit rate 69% among 1,000;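 active = inhibition of receptor movement into the nucleus at or above a set limit in both runs, with normal cell brightness and cell count; inconclusive = limit reached in only one run, brightness and count normal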;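 note: dexamethasone at 1 µM final in well for 30 min; nuclear minus cytoplasmic GR-EGFP mean intensity difference in channel 2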
Hits are given with their value; n = inactive; u = inconclusive; x = no result given; + = active, no number. The list is not random: actives were taken first. Their share in the collection is about 8.9%.

SMILES	Dynein cargo inh	L major viab	b-catenin transl	HSV augment	MT stabilizer	Dynein inh conf
COC(=O)C1=C(C)N(CCC2=CCCCC2)C(=O)C1	-4.1	n	x	n	n	n
O=C(COc1cccc2cccnc12)N1CCc2ccccc2C1	n	n	n	n	n	x
CCSc1nnc(-c2sc3nnc(-c4ccccc4)c(-c4ccccc4)c3c2N)o1	n	n	x	u	n	n
Cc1ccc2nc(Cl)c3cc(C(=O)N(CCN(C)C)Cc4ccco4)sc3c2c1	-3.52	65.4	u	n	n	n
CCN(CC(=O)Nc1ccc(OC(F)F)cc1)C1CCCCC1	n	n	n	n	n	x
CCOc1ccc(N(CC(=O)Nc2ccc(C)c(C)c2)S(=O)(=O)c2c(C)noc2C)cc1	n	n	n	n	n	x
O=C(NC1CCCC1)c1ccc(COCC(F)(F)C(F)F)o1	n	n	n	n	n	x
COc1cccc(OCc2cc(/C=N/NC(=O)c3ccn[nH]3)ccc2OC)c1	n	n	n	n	n	x
CCCCOC(=O)c1ccc(NC(=O)Nc2ccc(OC)c(OC)c2)cc1	n	n	x	n	n	x
Nc1ccc(C(=O)OCCCc2nc3cc4ccccc4cc3[nH]2)cc1	n	x	n	n	x	x
COc1ccc(CCNc2ccc(S(=O)(=O)N3CCCC3)cc2[N+](=O)[O-])cc1	n	n	n	n	n	x
CCCCN(C(=S)Nc1cccc(SC)c1)C1CCN(C(C)=O)CC1	n	n	n	n	n	x
CC(=O)NCc1ccc(C(=O)CCl)cc1	-6.81	93.3	n	n	n	+
C=CS(=O)(=O)c1ccc(Oc2ccc(S(=O)(=O)C=C)cc2)cc1	-4	n	n	n	n	+
CC(=O)NCc1ccc(C(=O)CCl)s1	-4.98	100.4	n	n	n	+
O=C(Cn1c(=O)oc2cc(S(=O)(=O)NCc3ccccc3)ccc21)N1CCCC1	-5.2	x	n	n	x	n
CCC(C)(C)C1CCc2[nH]nc(C(=O)N/N=C(\C)c3ccco3)c2C1 (stereo unspecified)	-3.81	x	n	n	x	n
COc1ccc(-c2cccc([C@H]3[C@@H]4C=CCC[C@@]4(C)C(=O)N3Cc3ccccc3)c2)cc1	-3.6	x	n	n	x	+
CCOC(=O)c1c(-c2ccc(C)o2)csc1NC(=O)CN1CCCCC1	-4.61	n	n	n	n	n
O=C(Cn1cnc2c(oc3ccccc32)c1=O)N1CCN(c2ccccc2)CC1	n	n	n	x	n	x
CCN(Cc1ccccc1)C(c1ccccn1)c1nnnn1C1CCCCC1 (stereo unspecified)	n	n	x	n	n	x
O=c1c(Cl)c(Cl)cnn1Cc1nnc(-c2ccccc2Br)o1	-5.6	99	n	n	n	+
O=c1cc(N=Nc2ccc(Cl)cc2)[nH]c(=O)[nH]1	-4.5	x	n	n	x	+
C/C=C(\CS(=O)(=O)c1ccccc1)S(=O)(=O)c1ccccc1	-3.6	n	n	n	n	u
CCOc1ccc2cc(C#N)c(SCC(=O)N3CCCC3)nc2c1	n	n	x	x	n	x
SMILES	Dynein cargo inh	L major viab	b-catenin transl	HSV augment	MT stabilizer	Dynein inh conf
NC(=O)C(CC(=O)O)NC(=O)[C@@H]1CCOc2c(I)cc([N+](=O)[O-])cc2C(=O)N[C@@H](CCC(=O)O)C(=O)N[C@@H](CO)C(=O)N1 (stereo partly specified)	n	n	x	n	n	x
O=C(Nc1ccccc1)C1=C(c2ccccc2)S(=O)(=O)CCS1(=O)=O	-4.55	n	n	n	n	n
O=C1C2C3C=CC(CO)(O3)C2C(=O)N1c1ccc(-c2ccccc2)cc1 (stereo unspecified)	-4.4	n	n	n	n	+
Cc1cccc(-n2cnc3sc(C)c(C)c3c2=O)c1	n	x	n	n	x	x
O=C(NC1CCc2ccccc21)C1CCN(S(=O)(=O)c2ccc(Cl)cc2)CC1 (stereo unspecified)	n	n	n	n	n	x
COc1cc(SC)ccc1C(=O)Nc1c(C)cccc1C	n	n	n	n	n	x
CCN1CCN(C2=C(Cl)C(=O)N(Cc3ccccc3)C2=O)CC1	-4.74	92.0	n	n	n	+
Cn1c(=O)c2c(nc(Sc3ncnn3CC(=O)N3CCOCC3)n2C)n(C)c1=O	n	x	n	n	x	x
C/C(N)=C(/C#N)C(=O)CSc1nncn1-c1ccccc1	n	n	n	n	n	x
O=C(/C=C/c1cccc([N+](=O)[O-])c1)NC(=S)Nc1ccccc1C(=O)O	-3.51	n	n	n	n	+
O=C(c1cccs1)n1nc(-c2ccccc2)nc1NCc1ccco1	-5.6	n	n	n	n	n
O=C(/C=C/c1ccc(F)cc1)c1cc(Br)ccc1O	-3.81	x	n	n	x	+
Cc1onc(-c2c(Cl)cccc2Cl)c1-c1nc2cc(Cl)ccc2c(=O)o1	-4.13	x	n	n	x	+
O=C(OCn1ncc(Br)c(Br)c1=O)c1c(F)cccc1F	-4.76	100.4	n	n	n	+
N#Cc1ccccc1Cn1cc(/C=C/[N+](=O)[O-])c2ccccc21	-4.67	87.1	n	n	n	+
COc1ccc(N/N=C(\C#N)C(N)=O)cc1	n	n	n	n	n	x
CCOC(=O)N1CCN(CC(O)c2ccc3c(c2)CCN3)CC1 (stereo unspecified)	n	n	n	n	n	x
O=c1c2ccccc2nc(/C=C/c2ccc([N+](=O)[O-])o2)n1CCCO	-5.6	101	n	n	n	+
CCc1ccccc1NC(=O)/C(C#N)=C\c1ccc(Sc2ccccc2)o1	n	n	n	n	n	x
CCOCCCNC(=O)C(NC(=O)c1ccc(NC(C)=O)cc1)c1ccc(Cl)cc1 (stereo unspecified)	n	n	n	n	n	x
COc1ccccc1C1Nc2cccc3cccc(c23)N1	-4.7	n	n	n	n	n
O=C(c1ccccc1)c1ccc(COC(=O)c2cnccn2)cc1	n	n	n	n	n	x
Cc1cc(C(=O)CCl)c(C)n1-c1cccc(S(=O)(=O)N2CCOCC2)c1	-5.3	101	n	n	n	+
Cc1cc(Oc2ncccc2[N+](=O)[O-])c2cc(Cl)ccc2n1	n	x	n	n	x	x
CCOC(=O)c1c(-c2ccc(C)o2)csc1NC(=O)CSc1nncs1	-3.98	n	n	n	n	n
SMILES	Dynein cargo inh	L major viab	b-catenin transl	HSV augment	MT stabilizer	Dynein inh conf
O=c1oc(Nc2cccc(F)c2)nc2ccccc12	n	n	n	n	n	x
O=[N+]([O-])c1ccc(/C=N/n2c(-c3cccnc3)n[nH]c2=S)cc1	n	n	n	n	n	x
COc1ccccc1N1CCN(C(c2ccc(F)cc2)c2nnnn2C(C)C)CC1 (stereo unspecified)	n	n	n	n	n	x
CCCCCCC(=O)N(O)C1CC(=O)N(c2ccc(F)cc2)C1=O (stereo unspecified)	-4.7	x	n	n	x	+
COC(=O)c1cn(NC(=O)c2cc([N+](=O)[O-])ccc2F)c(=O)c2ccccc12	-3.9	n	n	n	n	+
Cc1ccc2c(c1)c1c3n2CCN(C(=O)CN2CCN(C)CC2)C3CCC1 (stereo unspecified)	n	n	n	n	n	x
CC(=O)OC(C(=O)NCS(=O)(=O)c1ccc(C)cc1)c1cccnc1 (stereo unspecified)	n	n	n	n	n	x
COC(=O)c1cc(=O)n(Cc2ccco2)c(=Nc2ccc(F)c(Cl)c2)s1	-3.88	100.0	x	n	n	+
